Published values pooled from the literature.
Each line is one published result; the experiments were not run side by side.

| SMILES | host | medium | route | dose | setting | Tmax [min] |
| --- | --- | --- | --- | --- | --- | --- |
| CC(=O)O[C@@]12CO[C@@H]1C[C@H](O)[C@@]1(C)C(=O)[C@H](O)C3=C(C)[C@@H](OC(=O)[C@H](O)[C@@H](NC(=O)OC(C)(C)C)c4ccccc4)C[C@@](O)([C@@H](OC(=O)c4ccccc4)[C@H]21)C3(C)C | male Kunming mouse | liver | oral | 20 mg/kg | – | 30 |
| Cc1cc2sc(N)nc2c2cccnc12 | female BALB/c mouse | plasma | intraperitoneal | 30 mg/kg | single dose | 15 |
| Cc1c(C(=O)O)ccc2c3n(nc12)[C@@H]1[C@H](C3)N(CC2CC2)[C@@]2(C(=O)Nc3cc(Cl)ccc32)[C@H]1c1cccc(Cl)c1F | female mouse | plasma | oral | 5 mg/kg | – | 282 |
| CC(C(=O)Nc1c(F)cccc1F)N1CCN(c2ccccc2)CC1 (centres unmarked) | female C57BL/6 mouse | brain | intraperitoneal | 10 mg/kg | – | 15 |
| Nc1ncn([C@H]2C[C@H](O)[C@@H](CO)O2)c(=O)n1 | female C57BL/6 mouse | plasma | oral | 0.4 mg/kg | – | 4.98 |
| CCN1CCN(Cc2ccc(NC(=O)c3ccc(C)c(NC(=O)c4cncc(-c5cccs5)c4)c3)cc2C(F)(F)F)CC1 | mouse | plasma | intraperitoneal | 20 mg/kg | single dose | 30 |
| C[C@@H](N[C@H]1CCN(c2ccc(CC(=O)O)cc2)C1)c1cccc2ccccc12 | male CD-1 mouse | plasma | subcutaneous | 3 mg/kg | single dose | 60 |
| COc1cc2c(NC3CCN(CCCC(=O)NCCCCCCCCCCCC(=O)N[C@H](C(=O)N4C[C@H](O)C[C@H]4C(=O)NCc4ccc(-c5scnc5C)cc4)C(C)(C)C)CC3)nc(N3CCC(F)(F)CC3)nc2cc1OCCCN1CCCC1 | male C57BL/6 mouse | plasma | intraperitoneal | 50 mg/kg | single dose | 30 |
| C=CS(=O)(=O)c1ccc(Nc2nc(OCC3CCCCC3)c3nc[nH]c3n2)cc1 | male BALB/c mouse | plasma | intraperitoneal | 20 mg/kg | single dose | 4.8 |
| CCOc1ccc(N(C)S(=O)(=O)c2cc(Cl)sc2C(=O)Nc2cc(Cl)cc(C(=O)O)c2)cc1OC | male C57BL/6 mouse | plasma | intraperitoneal | 10 mg/kg | – | 15 |
| C[C@@H](NCCCc1cccc(C(F)(F)F)c1)c1cccc2ccccc12 | male CD-1 mouse | plasma | subcutaneous | 3 mg/kg | single dose | 15 |
